{
  "source": "paper PMC12533025",
  "about": "(Scientific Reports, 2025)",
  "key": {"[1]": {"system": "male Wistar mice", "assay": "Warm-water tail-flick test", "format": "in vivo", "details": "for acute antinociceptive agonist effect, tail flick assay: up to 30 mg/kg dose; for percentage of maximum possible effect (% MPE), tail flick assay: compared with the KOP agonist Nalbuphine"}, "[2]": {"molecular_target": "T1, KOP (Mus musculus, UniProt P33534)", "assay": "[35S]-GTPγS stimulated binding functional assay, KOP", "format": "biochemical", "details": "for agonism in the [35S]-GTPγS functional assay: KOP and MOP functional assay", "in_short": "(§1)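 Membranes come from CHO cells expressing cloned mouse opioid receptors. Membrane protein (10 µg) is incubated with test compound (5µM), […] and 0.1nM [35S]-GTPγS in 50mM Tris, 3mM MgCl2, 0.2mM EDTA, pH 7.7, for 2 h at room temperature. Non-specific binding is defined with 20µM unlabelled GTPγS. Full-agonist references at 5µM are DAMGO (MOP) and salvinorin A (KOP).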"}, "[3]": {"molecular_target": "KOP", "details": "[35S]GTP-γ-S assay; cited from earlier work"}, "[4]": {"details": "clinical trials; cited from earlier work"}, "[5]": {"details": "cited from earlier work"}, "[6]": {"molecular_target": "T2, MOP (Mus musculus, UniProt P42866)", "assay": "[35S]-GTPγS stimulated binding functional assay, MOP", "format": "biochemical", "in_short": "as §1"}, "[7]": {"system": "prolactin", "assay": "Prolactin ELISA assay", "format": "in vivo, mice", "details": "rat prolactin ELISA test; relative to normal level", "in_short": "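After dosing, blood is drawn by retro-orbital sinus bleed from isoflurane-anaesthetised mice and spun at 1000 g, 4 °C, 10 min. Plasma is diluted 1:20 and prolactin is measured by […] prolactin sandwich ELISA per kit protocol. Values are in ng/mL. Groups are compared with control by one-way ANOVA and Dunnett post-hoc test (p < 0.05).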"}, "[8]": {"molecular_target": "T2, MOP", "assay": "Radioligand competitive binding assay, MOP", "details": "MOP over KOP"}, "[9]": {"molecular_target": "T1, KOP", "assay": "Radioligand competitive binding assay, KOP", "details": "KOP versus MOP binding"}},
  "data": [
    {"compound": "CC(C)[C@H](CN1CCc2ccccc2C1)NC(=O)Cc1c[nH]c2ccccc12", "note": "[(R)-10c, (R)-N-(1-(3,4-dihydroisoquinolin-2(1H)-yl)-3-methylbutan-2-yl)-2-(1H-indol-3-yl)acetamide]", "values": [
      {"measurement": "acute antinociceptive agonist effect, tail flick assay", "setting": "[1]", "value": "failed to show any significant agonist effect"}
    ]},
    {"compound": "CC(C)[C@@H](CN1CCc2ccccc2C1)NC(=O)c1cccc(-c2cccc(O)c2)c1", "note": "[(S)-10h, (S)-N-(1-(3,4-dihydroisoquinolin-2(1H)-yl)-3-methylbutan-2-yl)-3′-hydroxy-[1,1′-biphenyl]-3-carboxamide]", "values": [
      {"measurement": "functional character at KOP/MOP", "setting": "[2]; KOP and MOP", "value": "non-selective KOP/MOP antagonist"},
      {"measurement": "agonism in the [35S]-GTPγS functional assay", "setting": "[2]", "value": "failed to produce any agonism"},
      {"measurement": "acute antinociceptive agonist effect, tail flick assay", "setting": "[1]", "value": "failed to show any significant agonist effect"}
    ]},
    {"compound": "CC(C)[C@@H](CN1CC[C@@](C)(c2cccc(O)c2)[C@@H](C)C1)NC(=O)[C@H]1Cc2ccc(O)cc2CN1", "note": "[JDTic]", "values": [
      {"measurement": "Ki", "setting": "[3]", "value": 0.006, "unit": "nM"},
      {"measurement": "µ/ĸ ratio", "setting": "[3]", "value": 570},
      {"measurement": "δ/ĸ ratio", "setting": "[3]", "value": "> 16600"},
      {"measurement": "adverse effects (NSVT)", "setting": "[4]", "value": "non-sustained ventricular tachycardia (NSVT)"},
      {"measurement": "blood–brain barrier penetration", "setting": "[5]", "value": "low blood–brain barrier penetration"}
    ]},
    {"compound": "Cc1cc(C)cc([C@@H]2CCCN2Cc2ccc(Oc3ccc(C(N)=O)cc3F)cc2)c1", "note": "[Aticaprant]", "values": [
      {"measurement": "adverse effects (NSVT)", "setting": "[4]", "value": "devoid of the NSVT effect"}
    ]},
    {"compound": "CC(C)[C@@H](CN1CCc2ccccc2C1)NC(=O)c1cccc(-c2cccc(C#N)c2)c1", "note": "[(S)-10i, (S)-3′-cyano-N-(1-(3,4-dihydroisoquinolin-2(1H)-yl)-3-methylbutan-2-yl)-[1,1′-biphenyl]-3-carboxamide]", "values": [
      {"measurement": "agonism in the [35S]-GTPγS functional assay", "setting": "[2]", "value": "failed to produce any agonism"},
      {"measurement": "acute antinociceptive agonist effect, tail flick assay", "setting": "[1]", "value": "failed to show any significant agonist effect"}
    ]},
    {"compound": "Cc1c(CC(=O)N[C@@H](CN2CCc3ccccc3C2)C(C)C)cccc1[N+](=O)[O-]", "note": "[(R)-10m, (R)-N-(1-(3,4-dihydroisoquinolin-2(1H)-yl)-3-methylbutan-2-yl)-2-(2-methyl-3-nitrophenyl)acetamide]", "values": [
      {"measurement": "EC50", "setting": "[2]", "value": 666, "unit": "nM"},
      {"measurement": "EC50", "setting": "[6]", "value": 94.5, "unit": "nM"},
      {"measurement": "IC50", "setting": "[6]", "value": 94.5, "unit": "nM"},
      {"measurement": "blood prolactin levels", "setting": "[7]", "value": "double"},
      {"measurement": "MOP selectivity", "setting": "[8]", "value": 23, "unit": "fold"},
      {"measurement": "latency in the tail-flick animal model", "setting": "[1]; compared with positive control Nalbuphine", "value": "comparable latency to the positive control, Nalbuphine"},
      {"measurement": "percentage of maximum possible effect (% MPE), tail flick assay", "setting": "[1]", "value": "comparable to that of the KOP agonist Nalbuphine"}
    ]},
    {"compound": "CC(C)Cc1ccc([C@@H](C)C(=O)NC(CN2CCc3ccccc3C2)C(C)C)cc1", "note": "(stereo partly drawn) [(R)-10d]", "values": [
      {"measurement": "KOP selectivity", "setting": "[9]", "value": "most selective"},
      {"measurement": "blood prolactin levels", "setting": "[7]", "value": "double"},
      {"measurement": "percentage of maximum possible effect (% MPE), tail flick assay", "setting": "[1]", "value": "comparable to that of the KOP agonist Nalbuphine"}
    ]},
    {"compound": "CC(C)[C@@H](CN1CCc2ccccc2C1)NC(=O)c1cccc(-c2cccnc2)c1", "note": "[(S)-10j, (S)-N-(1-(3,4-dihydroisoquinolin-2(1H)-yl)-3-methylbutan-2-yl)-3-(pyridin-3-yl)benzamide]", "values": [
      {"measurement": "blood prolactin levels", "setting": "[7]", "value": "double"},
      {"measurement": "percentage of maximum possible effect (% MPE), tail flick assay", "setting": "[1]", "value": "comparable to that of the KOP agonist Nalbuphine"}
    ]}
  ]
}
